Source: PubChem
Rows were chosen to be rich in hits. Some 2.1% of all compounds tested hit in one or more screens of this group.
Ins promoter up = insulin promoter activators in MIN6 cells, imaging, high-content screening, mouse beta cells; MIN6 insulin promoter-GFP reporter; stronger effect = higher value; z-score at 5 µM; AID 1625, 2009; 0.3% of 190,000 active;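 active = z-score above 3 at 5 µM with at least 500 cells counted in the well; inconclusive = wells under 500 cells, flagged as cytotoxic or low count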
Autophagy mod = autophagy modulators in MEF cells, primary screen, imaging, high-content, MEF GFP-LC3; MEF GFP-LC3 puncta imaging; test concentration mostly 10 µM; calls only at 10 µM (by protocol); 0.98% of 190,000 active;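 active = percentage of spot-positive cells more than 3 SD above its plate mean, without a fluorescence outlier flag or 80% toxicity; inconclusive = no clear call, values can overlap the other calls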;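 note: spot-positive cell cutoff set from DMSO-treated cells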
Arbovirus anti = antivirals against arbovirus infection, primary screen, cell-based, full library, 10K replicate subset; AID 1251, 2008; 0.37% of 200,000 active; arbovirus infection cell-based antiviral screen; inhibition, % at 10 µM; in the data active = inhibition above about 30%
Insulin prom inh = inhibitors of insulin promoter-driven GFP, primary screen, imaging, TRM-6 cells (human fetal islet line), eGFP reporter, cell count. reporter expression induced with tamoxifen. inhibition, % at 2 µM. 0.9% of 130,000 active. AID 1273, 2008;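 active = inhibition above the mean plus 3 SD, with well images judged a real hit on visual review, cut at about 60% in these data, passing the limit was not always enough; inconclusive = inhibition over the cutoff but images rejected on review; inactive = inhibition not above the cutoff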
RBBP9 inhibitor = human RBBP9 inhibitors, primary screen, biochemical, fluorescence polarization, FP-Rh probe, HTS; Serine hydrolase RBBP9 (Homo sapiens), O75884; recombinant RBBP9; inhibition, % at 7.94 µM; 0.2% of 220,000 active;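 active = inhibition above the campaign mean of all tested compounds plus 3 SD, cut at about 14% in these data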;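 note: plate controls were DMSO wells with RBBP9 for no effect and wells lacking RBBP9 protein for full effect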
Target sequence (O75884 whole entry, looked up): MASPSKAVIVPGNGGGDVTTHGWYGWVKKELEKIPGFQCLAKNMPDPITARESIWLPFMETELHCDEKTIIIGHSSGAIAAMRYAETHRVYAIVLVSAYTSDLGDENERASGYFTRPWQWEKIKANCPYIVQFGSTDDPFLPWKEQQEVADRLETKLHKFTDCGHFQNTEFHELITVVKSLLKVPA
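System: RBBP9 protein / Buffer or medium: Tris/NaCl buffer pH 8.0 with 0.1% Pluronic / Probe or stimulus: Serine-hydrolase probe FP-Rh, 375 nM pre-mixing / Dosing: 7.94 µM single dose, 0.794% DMSO / Times: enzyme-compound preincubation 30 min, then probe labeling 45 min, 25 °C / Technique: fluorescence polarization (mP), excitation 525 nm, emission 598 nm / Replication: singlicate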
PKD1 inh = inhibitors of human PKD1 kinase, biochemical, fluorescence polarization; Serine/threonine-protein kinase D1 (Homo sapiens), Q15139; PKD1 kinase fluorescence polarization assay; inhibition, % (no concentration beside the values); 0.056% of 200,000 active; in the data active = inhibition above about 50%
Starred values were filed as active, the others as inactive; i = inactive; ? = inconclusive; . = not tested or not shown; + = active, no number.

SMILES | Ins promoter up | Autophagy mod | Arbovirus anti | Insulin prom inh | RBBP9 inhibitor | PKD1 inh
CC(C(=O)O)n1ncc2ccccc2c1=O (stereo not given) | -0.66 | . | . | . | 2 | .
COC(=O)c1cc(NC(=O)c2cccc(Cl)c2)c(=O)oc1/C=C/Nc1cc(C)cc(C)c1 | 15* | + | 9 | i | -5 | -7
CC(C)n1c(NCc2ccc(N(C)C)cc2)nc2ccccc21 | 1.2 | + | 8 | 39 | 3 | -3
N#CC(c1cccc(Cl)c1)c1ccc2c(C(F)(F)F)cc(C(F)(F)F)nc2n1 (stereo not given) | ? | + | -31 | -57 | 3 | 4
COC(=O)c1cn(Cc2cccnc2)c(=O)c2ccccc12 | -0.68 | i | -1 | . | 1 | 0
C#CCNc1c(C)c(C)nc2ncnn12 | 0.15 | i | 5 | -27 | 2 | -10
COC(=O)c1ccccc1NC(=O)CN1CCC(C)CC1 | -0.02 | i | 3 | . | -5 | -10
O=C(NC1C(=O)NNC1c1ccccc1)c1ccc(F)cc1 (stereo not given) | 1.2 | i | 1 | 15 | -7 | 10
Cc1onc(-c2ccccc2)c1C(=O)Nc1ccc(S(=O)(=O)N2CCCCC2)cc1 | -0.24 | . | -10 | . | -5 | 17
COc1ccc(CNCCNC(=O)c2nonc2N)cc1OC | 0.13 | i | 5 | 15 | -7 | -1
CCCC1=NN2C(=N)/C(=C\c3ccc(SCc4ccco4)o3)C(=O)N=C2S1 | 1.5 | i | 32* | 19 | -3 | 6
O=C(NCc1ccccn1)C(=O)NCc1ccccn1 | 0.06 | i | -4 | 80* | -2 | 3
CC(=O)Nc1ccc(NS(=O)(=O)c2ccc(Cl)c(C(=O)O)c2)cc1 | 0.34 | i | -2 | 79* | 0 | -3
Cc1cccc(N=c2c([N+](=O)[O-])nn(-c3ccc(Cl)cc3)n2O)c1 | -0.42 | i | -7 | . | 2 | 15
O=C(c1ccccc1)C1CN(Cc2ccccc2)CCC1(O)c1ccccc1 (stereo not given) | -1.1 | i | -4 | . | 0 | -8
COc1ccc(-c2[nH]ncc2CN(C)CC2CCCCO2)cc1F (stereo not given) | 0.03 | + | -1 | . | -2 | -4
CCN1CCN(c2cc(C)c3cc(NC(=O)c4ccc(OC)c(OC)c4)ccc3n2)CC1 | -0.68 | + | -44 | . | -9 | -6
COc1ccc(C2C=C(c3ccc(Br)s3)Nc3ncnn32)cc1OC (stereo not given) | -0.39 | i | 90* | . | -3 | -4
CC(/C=N/NC(=O)c1cc(-c2cccnc2)nc2c1c(C)nn2-c1ccccc1)=C\c1ccccc1 | -0.72 | + | 6 | . | -14 | -5
CCOc1ccc(-n2c(SCC(=O)NC(C)CC)nc3n[nH]c(C)c3c2=N)cc1 (stereo not given) | 3* | i | -8 | . | -6 | 4
Cc1cc(C)cc(N=c2c([N+](=O)[O-])nn(-c3cccc(Cl)c3)n2O)c1 | -1.2 | + | -9 | 27 | 2 | -4
O=C(NC1CCN(C(=O)N2c3ccccc3Sc3ccccc32)CC1)c1ccccc1Cl | -1.7 | i | -27 | . | -3 | -6
Fc1ccc2[nH]c3c(Cl)ncnc3c2c1 | -1.2 | i | -2 | . | -5 | 1
c1ccc2c(-c3csc(-c4ccncc4)n3)c[nH]c2c1 | . | + | -4 | -25 | -6 | 15
O=[N+]([O-])c1ccc(Cl)cc1N1CCCCC1 | -0.26 | + | -4 | . | -9 | -6
SMILES | Ins promoter up | Autophagy mod | Arbovirus anti | Insulin prom inh | RBBP9 inhibitor | PKD1 inh
CCC(CC)NC(=O)Nc1cccc(C)c1C | 0.74 | i | 3 | 16 | -5 | 9
COc1ccc(C2=Nn3c(nnc3-c3ccncc3)SC2)cc1OC | . | i | 49* | 24 | 3 | -5
O=C(NNC(=O)c1cccnc1)NC1CCCCC1 | -0.43 | i | -3 | . | -4 | -3
CCOC(=O)C1CCN(c2nc3ccccc3nc2C(C#N)C(=O)OC(C)COC)CC1 (stereo not given) | -1.3 | i | 10 | -34 | -6 | 2
COc1ccc(CC(=O)Nc2c3c(nn2-c2cccc(C)c2C)CS(=O)C3)cc1 (stereo not given) | 1 | i | -8 | -70 | 3 | -12
COc1ccc(-c2cn3ccccc3n2)cc1 | -0.13 | . | . | . | -7 | .
Nc1cc(=O)[nH]c(SCC(=O)Nc2nc3ccc([N+](=O)[O-])cc3s2)n1 | -0.15 | + | -4 | . | -9 | -4
C/C(=N\NS(=O)(=O)c1ccccc1)c1cccc(NC(=O)c2cccc(Cl)c2)c1 | -0.39 | i | 47* | . | -5 | 10
O=C(Nc1ccccc1)O/N=C(\c1ccccc1)c1ccccn1 | 0.48 | i | -4 | . | -8 | -10
CCOC(=O)c1[nH]c2ccc(C)cc2c1NC(=O)CN1CCCCC1 | 0.06 | i | 5 | -68 | 8 | -4
CSc1ccccc1C(=O)N1CCc2ccccc2C1 | -0.03 | + | -6 | -67 | -3 | -5
COc1ccc(CNC(=O)c2ccc(C(C)(C)C)cc2)cc1 | 0.27 | i | -4 | . | 0 | -11
COc1ccc(/C=N/n2c(N)nc3ccccc32)cc1OC | -0.25 | i | 4 | 75* | 0 | 11
O=C(N/N=C/C1=C(N2CCOCC2)C(=C\c2ccccc2)/CC1)Nc1ccccc1 | -0.34 | i | -11 | -6 | -1 | -6
COCCCNC(=O)c1c(NC(=O)C2COc3ccccc3O2)sc2c1CCCC2 (stereo not given) | . | i | 2 | 87* | -3 | 2
CCOC(=O)c1c(NC(C)=O)sc2c(OC)c(Br)ccc12 | 0.01 | i | -21 | -14 | 3 | -4
CCOC(=O)N1CCN(C(=O)c2cc(-c3ccc(OCC)cc3)nc3ccccc23)CC1 | -0.96 | i | -19 | -329 | -1 | -17
CCOC(=O)N1N=C(c2ccccc2)CC1(O)C(C)(F)F (stereo not given) | 0.23 | i | 3 | 74* | -2 | 4
C=CCc1cc(Cl)ccc1OCCOCCNC(C)(C)C | -1.8 | + | -27 | . | -7 | -4
COC(=O)c1ccc2c(c1O)C(=O)c1ccccc1C2=O | . | i | -7 | -24 | -11 | 1
CCN(CC)c1ccc(NC(=O)c2ccco2)cc1 | . | i | 5 | . | -3 | -6
O=c1cc(N2CCc3ccccc32)[nH]c(=O)n1Cc1ccc(F)cc1 | 0.58 | i | 2 | -100 | -4 | -3
O=C(NCc1cn2ccccc2n1)c1ccco1 | 3.7* | i | 12 | . | -6 | -5
CN(CCC#N)C(=O)COC(=O)c1c2c(nc3ccccc13)/C(=C/c1ccco1)CC2 | 0.34 | i | -2 | 22 | -4 | -6
CCC(CC)c1nn2c(N)c(/C=C3\C=Nc4ccccc43)c(=O)nc2s1 | 0.15 | . | . | . | 5 | .
O=C(O)CCCC(=O)Nc1cccc(C(=O)Nc2ccccc2C(=O)O)c1 | 1.3 | i | 5 | . | 1 | 1
Cc1cc(CSC(=N)N)c(CSC(=N)N)cc1C | -1.2 | . | . | . | 4 | .
Cn1c2ccccc2n2c(=O)c(Cl)c(-c3ccccc3)c(C#N)c12 | -0.29 | + | -11 | 8 | -6 | 2
CCn1c2ccccc2c2nnc(SCC(=O)Nc3cc(C)on3)nc21 | 4* | i | -8 | -43 | -10 | 19
